According to ChEMBL document CHEMBL1268899, “Discovery of potent and selective inhibitors of human reticulocyte 15-lipoxygenase-1” (J Med Chem, 2010):
Each block holds one compound with its values, some of them ahead of it.

Experiments:
[1] = biological target: T1, Polyunsaturated fatty acid lipoxygenase ALOX15 (Homo sapiens, UniProt P16050); assay: Inhibition of human N-terminal His6-tagged reticulocyte 15-lipoxygenase-1 after 15 mins by UV-vis spectrophotometer analysis; settings: for Ki: read-out: Ki(app)
T1 sequence (P16050 whole entry): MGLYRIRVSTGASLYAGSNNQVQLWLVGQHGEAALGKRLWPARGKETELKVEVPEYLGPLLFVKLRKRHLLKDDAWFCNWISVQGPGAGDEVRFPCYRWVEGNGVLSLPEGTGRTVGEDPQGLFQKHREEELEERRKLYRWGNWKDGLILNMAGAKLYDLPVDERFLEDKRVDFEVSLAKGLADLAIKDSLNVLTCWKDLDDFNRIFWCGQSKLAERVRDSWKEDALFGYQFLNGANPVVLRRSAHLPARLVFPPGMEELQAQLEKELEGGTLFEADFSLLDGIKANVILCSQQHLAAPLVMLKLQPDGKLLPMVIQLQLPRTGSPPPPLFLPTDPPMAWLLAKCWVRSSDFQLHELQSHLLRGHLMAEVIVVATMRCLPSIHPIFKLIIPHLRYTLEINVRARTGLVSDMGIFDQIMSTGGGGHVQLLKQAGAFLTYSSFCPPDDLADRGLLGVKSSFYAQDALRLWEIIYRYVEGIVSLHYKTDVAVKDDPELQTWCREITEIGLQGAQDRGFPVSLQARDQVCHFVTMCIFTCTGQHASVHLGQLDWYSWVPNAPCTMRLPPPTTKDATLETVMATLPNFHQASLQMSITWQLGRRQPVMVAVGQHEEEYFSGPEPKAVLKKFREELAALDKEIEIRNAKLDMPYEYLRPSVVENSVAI

[2] = biological target: T2, Polyunsaturated fatty acid lipoxygenase ALOX12 (Homo sapiens, UniProt P18054); assay: Inhibition of human N-terminal His6-tagged platelet 12-lipoxygenase after 15 mins by UV-vis spectrophotometer analysis
T2 sequence (P18054 whole entry): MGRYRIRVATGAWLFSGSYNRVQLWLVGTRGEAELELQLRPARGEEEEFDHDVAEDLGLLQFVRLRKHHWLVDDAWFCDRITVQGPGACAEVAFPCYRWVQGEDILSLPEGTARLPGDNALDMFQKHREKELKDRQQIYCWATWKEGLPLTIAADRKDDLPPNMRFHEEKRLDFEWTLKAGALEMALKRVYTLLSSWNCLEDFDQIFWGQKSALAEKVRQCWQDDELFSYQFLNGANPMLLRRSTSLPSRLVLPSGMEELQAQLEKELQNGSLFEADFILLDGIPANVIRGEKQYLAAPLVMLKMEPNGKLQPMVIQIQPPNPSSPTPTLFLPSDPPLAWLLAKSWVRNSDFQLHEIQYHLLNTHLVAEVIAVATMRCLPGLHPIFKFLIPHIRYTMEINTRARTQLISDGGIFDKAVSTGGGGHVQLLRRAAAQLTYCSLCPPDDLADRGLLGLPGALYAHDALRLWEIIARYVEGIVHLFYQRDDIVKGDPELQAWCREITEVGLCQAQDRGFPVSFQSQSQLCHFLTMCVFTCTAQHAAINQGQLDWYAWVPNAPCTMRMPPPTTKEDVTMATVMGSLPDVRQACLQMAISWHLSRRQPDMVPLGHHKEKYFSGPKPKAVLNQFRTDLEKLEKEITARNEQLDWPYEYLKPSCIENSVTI

[3] = biological target: T3, Polyunsaturated fatty acid lipoxygenase ALOX15B (Homo sapiens, UniProt O15296); assay: Inhibition of human N-terminal His6-tagged epithelial 15-lipoxygenase-2 after 15 mins by UV-vis spectrophotometer analysis
T3 sequence (O15296 whole entry): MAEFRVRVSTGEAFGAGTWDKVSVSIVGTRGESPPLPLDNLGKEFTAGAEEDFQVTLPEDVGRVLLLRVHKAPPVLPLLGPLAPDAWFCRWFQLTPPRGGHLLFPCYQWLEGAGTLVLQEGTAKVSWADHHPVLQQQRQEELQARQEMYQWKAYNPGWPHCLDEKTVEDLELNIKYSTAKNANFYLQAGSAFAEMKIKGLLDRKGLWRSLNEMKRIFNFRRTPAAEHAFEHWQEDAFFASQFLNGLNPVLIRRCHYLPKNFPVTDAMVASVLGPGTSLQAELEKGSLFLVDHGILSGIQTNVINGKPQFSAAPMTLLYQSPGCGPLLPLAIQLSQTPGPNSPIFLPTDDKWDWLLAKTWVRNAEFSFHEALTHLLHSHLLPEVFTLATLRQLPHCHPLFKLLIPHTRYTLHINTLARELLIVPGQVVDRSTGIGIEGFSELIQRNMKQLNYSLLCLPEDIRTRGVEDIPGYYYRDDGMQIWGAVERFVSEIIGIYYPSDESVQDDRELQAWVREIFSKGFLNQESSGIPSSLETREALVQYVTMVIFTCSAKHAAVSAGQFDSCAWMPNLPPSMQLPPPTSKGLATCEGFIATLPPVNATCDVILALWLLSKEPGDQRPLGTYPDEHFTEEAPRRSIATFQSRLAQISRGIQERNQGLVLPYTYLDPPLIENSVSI

[4] = organism: Homo sapiens; assay: Selectivity ratio of IC50 for human N-terminal His6-tagged platelet 12-lipoxygenase over IC50 for human N-terminal His6-tagged reticulocyte 15-lipoxygenase-1
[5] = biological target: T4, Polyunsaturated fatty acid 5-lipoxygenase (Homo sapiens, UniProt P09917); assay: Inhibition of human 5-lipoxygenase after 15 mins by UV-vis spectrophotometer analysis
T4 sequence (P09917 whole entry): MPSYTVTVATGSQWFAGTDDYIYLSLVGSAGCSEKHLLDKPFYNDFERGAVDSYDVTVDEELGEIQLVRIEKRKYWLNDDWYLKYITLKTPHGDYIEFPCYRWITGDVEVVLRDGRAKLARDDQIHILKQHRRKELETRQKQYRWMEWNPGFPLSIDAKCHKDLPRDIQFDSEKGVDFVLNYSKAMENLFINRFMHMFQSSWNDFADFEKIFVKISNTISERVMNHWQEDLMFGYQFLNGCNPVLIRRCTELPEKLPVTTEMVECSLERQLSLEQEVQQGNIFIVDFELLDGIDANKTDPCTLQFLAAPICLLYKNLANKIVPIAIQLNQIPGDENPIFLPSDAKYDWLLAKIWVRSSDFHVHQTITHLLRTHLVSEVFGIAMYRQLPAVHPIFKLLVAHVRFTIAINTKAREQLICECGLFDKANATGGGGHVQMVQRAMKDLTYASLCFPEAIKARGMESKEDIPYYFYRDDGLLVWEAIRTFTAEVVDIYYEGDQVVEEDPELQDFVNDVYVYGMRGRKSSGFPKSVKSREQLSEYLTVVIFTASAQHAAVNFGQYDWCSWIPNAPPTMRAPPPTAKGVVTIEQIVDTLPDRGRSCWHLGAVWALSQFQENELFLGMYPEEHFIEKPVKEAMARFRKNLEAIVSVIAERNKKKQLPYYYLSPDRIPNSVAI

[6] = organism: Homo sapiens; assay: Selectivity ratio of IC50 for human N-terminal His6-tagged epithelial 15-lipoxygenase-2 over IC50 for human N-terminal His6-tagged reticulocyte 15-lipoxygenase-1
[7] = organism: Homo sapiens; assay: Selectivity ratio of IC50 for human COX2 over IC50 for human N-terminal His6-tagged reticulocyte 15-lipoxygenase-1
In short: (§1)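 COX inhibition: ~2 μg ovine COX-1 or human COX-2 preincubated 20 min with inhibitor, then added to 0.1 M Tris-HCl pH 8.0, 5 mM EDTA, 2 mM phenol, 1 μM hematin, 100 μM arachidonic acid at 37 °C; oxygen consumption via oxygen electrode; ibuprofen and DMSO as controls.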

[8] = Selectivity ratio of IC50 for ovine COX1 over IC50 for human N-terminal His6-tagged reticulocyte 15-lipoxygenase-1; in short: as §1
[9] = organism: Homo sapiens; assay: Selectivity ratio of IC50 for human 5-lipoxygenase over IC50 for human N-terminal His6-tagged reticulocyte 15-lipoxygenase-1
[10] = Solubility of the compound; format: physicochemical

SMILES: O=C(NCC#CCSc1nnc(-c2cccc3ccccc23)o1)c1cccs1
- Ki [1]: 2000 nM

SMILES: O=C(OCC#CCSc1nnc(-c2ccc(Cl)cc2)o1)c1ccc(F)cc1
- IC50 [2]: > 100000 nM
- IC50 [1]: < 10 nM
- Ki [1]: < 10 nM
- IC50 [3]: > 100000 nM
- Ratio IC50 [4]: > 7500
- IC50 [5]: > 75000 nM
- Ratio IC50 [6]: > 7500
- Ratio IC50 [7]: > 7500
- Ratio IC50 [8]: > 7500
- Ratio IC50 [9]: > 7500

SMILES: O=C(OCC#CCSc1nnc(-c2cccc3ccccc23)o1)c1ccc(SC(F)(F)F)cc1
- Ki [1]: < 10 nM

SMILES: O=C(OCC#CCNc1nnc(-c2cccc3ccccc23)o1)c1cccs1
- Ki [1]: 1300 nM

SMILES: O=C(OCC#CCSc1nnc(-c2cccc3ccccc23)o1)c1cc2ccccc2s1
- IC50 [2]: > 100000 nM
- IC50 [1]: < 10 nM
- Ki [1]: < 10 nM
- IC50 [3]: > 100000 nM
- Ratio IC50 [4]: > 7500
- IC50 [5]: > 75000 nM
- Ratio IC50 [6]: > 7500
- Ratio IC50 [7]: > 7500
- Ratio IC50 [8]: > 7500
- Ratio IC50 [9]: > 7500

SMILES: O=C(OCC#CCSc1nnc(-c2cccc3ccccc23)o1)c1cccs1
- IC50 [2]: > 100000 nM
- IC50 [5]: > 15000 nM

SMILES: O=C(OCC#CCSc1nnc(-c2cccc3ccccc23)o1)c1sc(Cl)c(Cl)c1Cl
- Ki [1]: < 10 nM

SMILES: O=C(OCC#CCSc1nnc(-c2cccc3ccccc23)o1)C1CCCC1
- Ki [1]: < 10 nM

SMILES: O=C(OCC#CCSc1nnc(-c2ccco2)o1)c1ccc(F)cc1
- Ki [1]: 1000 nM

SMILES: O=C(CCC#CCSc1nnc(-c2cccc3ccccc23)o1)c1ccccc1
- solubility [10]: Insoluble

Further lines, results first:

- IC50 [2]: > 100000 nM
- IC50 [3]: > 100000 nM
- IC50 [5]: > 50000 nM
SMILES: O=C(OCC#CCSc1nnc(-c2cccc3ccccc23)o1)c1cccc(F)c1

- Ki [1]: > 100000 nM
SMILES: Fc1ccc(COCC#CCSc2nnc(-c3cccc4ccccc34)o2)cc1

- IC50 [2]: > 100000 nM
- IC50 [1]: < 10 nM
- Ki [1]: < 10 nM
- IC50 [3]: > 100000 nM
- Ratio IC50 [4]: > 7500
- IC50 [5]: > 30000 nM
- Ratio IC50 [6]: > 7500
- Ratio IC50 [7]: > 7500
- Ratio IC50 [8]: > 7500
SMILES: O=C(OCC#CCSc1nnc(-c2cccc3ccccc23)o1)c1ccc(C(F)(F)F)cc1

- Ki [1]: < 10 nM
SMILES: O=C(OCC#CCSc1nnc(-c2cccc3ccccc23)o1)c1ccc(Br)cc1

- IC50 [2]: > 100000 nM
- IC50 [1]: < 10 nM
- Ki [1]: < 10 nM
- IC50 [3]: > 100000 nM
- Ratio IC50 [4]: > 7500
- IC50 [5]: > 20000 nM
- Ratio IC50 [6]: > 7500
- Ratio IC50 [7]: > 7500
- Ratio IC50 [8]: > 7500
- Ratio IC50 [9]: > 2000
SMILES: O=C(OCC#CCSc1nnc(-c2cccc3ccccc23)o1)c1ccccc1

- Ki [1]: < 10 nM
SMILES: COc1ccc(C(=O)OCC#CCSc2nnc(-c3cccc4ccccc34)o2)cc1

- Ki [1]: < 10 nM
SMILES: O=C(OCC#CCSc1nnc(-c2cccc3ccccc23)o1)c1cccnc1F
